The record followed here is the EternaBench riboswitch data.

The subject of this data set is MS2 coat protein. Kind of data set: apparent Kd, MS2 coat protein; higher = weaker binding; RNA-MaP array. The essentials: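 For each design, the apparent Kd is the median of binding-curve fits across its clusters. Designs measured on fewer than 10 clusters were dropped. The RNAs were transcribed from sequenced DNA templates on an Illumina sequencing chip and incubated at room temperature, with or without input ligand, with fluorescently labeled MS2 coat protein at 1.5 nM to 3 μM.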

The mark [1] stands for this setting: designed as: ON switch for flavin mononucleotide, no ligand.
Setting [2] is: ligand present: flavin mononucleotide, designed as: ON switch for flavin mononucleotide.
Setting [3] is: designed as: OFF switch for flavin mononucleotide, no ligand.
The mark [4] stands for this setting: ligand present: flavin mononucleotide, designed as: OFF switch for flavin mononucleotide.
The mark [5] stands for this setting: designed as: ON switch for tryptophan, no ligand.
The mark [6] stands for this setting: ligand present: tryptophan, designed as: ON switch for tryptophan.

The apparent Kd is a dissociation constant that holds for the conditions of the assay.

Take “GCGACUUUUACCGAGGAUAUGUCGUGACACACAUGAGGAUCACCCAUGUUUCUAAGUCCUGGAAUACAGAAGGCGGUAUUAAUACA”: the “apparent Kd” value by setting is: under setting [1], 7.53 nM; under setting [2], 5.42 nM.

Take “UAUACACAUCCACAUGAGGAUCACCCAUGUGUGCCUCGUUCCGAGGAUAUGGGCCACGAUGUUUCCCAGAAGGCGGUCGCUAUA”: the “apparent Kd” value reads like this: under setting [3], 15 nM; under setting [4], 12.7 nM.

On to “GUUUACAAUGUCAGGAUAUCACAGCGUACAAAUGUUGAGAAGGGACAUGAGGAUCACCCAUGUACACACCUCUU”, for which the “apparent Kd” value by setting is: under setting [3], 8.04 nM; under setting [4], 9.29 nM.

On to “GCGCGCGGUGGCGGUCAACAUGAGGAUCACCCAUGUGUGAACAGAAGGCGCGUAUGCUACCAUGGCGAGGAUAUGUUGGGUCAG”, for which the “apparent Kd” value under setting [3] is 5.95 nM and the “apparent Kd” value under setting [4] turned out to be 5.99 nM.

As for “AUUAGCAAGUCAUAGGAUAUGAAGCCACUUACAUGAGGAUCACCCAUGUAAUUCCGGGUCCCGCCUCAGAAGGAUGACGUAAUAGG”, the “apparent Kd” value was found to be 17.1 nM under setting [1] and 7.12 nM under setting [2].

As to “UACAAACCGUUAGAUGGGACAUGAGGAUCACCCAUGUAUAACAGAAGGUCAAAUUGAAACAUUCAGAAGGAUAUGUCAUACAAA”, the “apparent Kd” value under setting [3] was 85.3 nM and the “apparent Kd” value under setting [4] turned out to be 59.5 nM.

“AUACGUGCAGGAUAUUAUUCGAGCCACAUGAGGAUCACCCAUGUUAAUUCUUCAUGUAUCUAAGAAGGGCAGUGAA”: the “apparent Kd” value worked out at 9.07 nM under setting [3] and 9.67 nM under setting [4].

As to “UCACCAUGUCGAAACAUGAGGAUCACCCAUGUGAAUCAUGACAGAAGGUCUAUAGAAUGACGGAAGAAGGAUAUGUCAAUGCGC”, the “apparent Kd” value by setting is: under setting [3], 17.8 nM; under setting [4], 17.4 nM.

For the sequence “AGUCGUUAACGGCGCAACACAUGAGGAUCACCCAUGUGCUAUGAGGAUAUCCGGGUGUACAAGCCGGAGAAGGCAUCGUUCUUU”, the “apparent Kd” value runs as follows: under setting [1], 10.6 nM; under setting [2], 9.55 nM.

With “CCUCACAUGAGGAUCACCCAUGUCUUUACACGAGGACCGGUACGGCCGCCACUCGUUCACAAAACAACCAGAAGUGAUGCCUACA”, the “apparent Kd” value reads like this: under setting [5], 140 nM; under setting [6], 169 nM.

For “CCUCACGGACUCUCCACAUGAGGAUCACCCAUGUAAGCCGCGAAGGAUAUGAACGUCUCUCCGGGUCAGAAGGUCGCCGGUCCU”, the “apparent Kd” value is, setting by setting: under setting [3], 8.78 nM; under setting [4], 9.71 nM.

With “AGUUGACCAAGAGGAUAUGCCCUGUCUUUAUGUACAUGCAGAACAUGAGGAUCACCCAUGUGACGGCAGAAGGCUUAGCCGGUG”, the “apparent Kd” value is, setting by setting: under setting [3], 6.77 nM; under setting [4], 7.12 nM.

For “CUCACUAAGCUUUAGGAUAUAGACACUGGCACAUGAGGAUCACCCAUGUUCAACAAGGCGGAUAACUAGAAGGAAAGUAACCUUUU”, the “apparent Kd” value stood at 11.9 nM under setting [1] and 9.64 nM under setting [2].

For the sequence “CUGACGUAACAUGAGGAUCACCCAUGUUUGGCGCUAUAGCAACAGGAUAUUCCGCUCACGGAGCUGAAGAAGGGUUACAGUCAC”, the “apparent Kd” value runs as follows: under setting [1], 14 nM; under setting [2], 8.37 nM.

As to “UUACAAAACCAGAAGGUCUAAAAGAUUAAAUGAGAAGGAUAUGGCUAAACAUGAGGAUCACCCAUGUAGAAAACGAUACGUGAU”, the “apparent Kd” value under setting [1] turned out to be 37.8 nM and the “apparent Kd” value under setting [2] amounted to 29.9 nM.

As to “AGACAUGAGGAUCACCCAUGUCUCGGGAUGCGUAGCUUGCACAGAAGGCAUGACCGCAACGGUGAUGAGGAUAUGUCGUACCAA”, the “apparent Kd” value under setting [1] worked out at 25.9 nM and the “apparent Kd” value under setting [2] was 8.87 nM.

“AGGGACAUGAGGAUCACCCAUGUUGAAACUCGAGGACCGGUACGGCCGCCACUCGUAUAAUCGAUGUCCAUUUGGGAUUCCGGCU”: the “apparent Kd” value under setting [5] was determined as 25.3 nM and the “apparent Kd” value under setting [6] was found to be 24.2 nM.

Turning to “CGCCACACAUGAUAAUCAUAACAUGAGGAUCACCCAUGUCAUAGAAGGUGCAUAUUUUAGAAUCGCAAGGAUAUAUGGACAAUU”, the “apparent Kd” value under setting [3] came out at 16.2 nM and the “apparent Kd” value under setting [4] came out at 18.7 nM.

Consider “GCAUUAGAGGACACAUGAGGAUCACCCAUGUGCAUCAUCAGAUAGGAUAUCUUAACAGAAAUUUGAGAGAAGGAUCGUGUUCGG”, for which the “apparent Kd” value amounted to 7.84 nM under setting [3] and 7.53 nM under setting [4].

Regarding “UUUAGGUCAGAGAAGGGCCAUUCUACAUACUCGGCAGGAUAUCUAUUACCUGACAUGAGGAUCACCCAUGUGGUGAACCGACCA”, the “apparent Kd” value by setting is: under setting [1], 199 nM; under setting [2], 311 nM.

As to “GGGAAACAUGAGGAUCACCCAUGUAAGGAUAUAGAAGAUUCAACAUUCAAGAAUGAGACUAGAAGGUACAGAUC”, the “apparent Kd” value reads like this: under setting [3], 20.2 nM; under setting [4], 17.9 nM.

As to “CCUCAAAGACAGAAGGAAGGUCCGCUACUAGCAGUAACAACAUGAGGAUCACCCAUGUCAAUACCUUAGGAUAUGUAAGAACGC”, the “apparent Kd” value stood at 71.2 nM under setting [1] and 16.5 nM under setting [2].

As for “UCUCUCGAUGUGCAUUGACAUGAGGAUCACCCAUGUACUGCCUAGGAUAUAACUGGCCCGAUCAGUUAGAAGGAGGGAGAAUAG”, the “apparent Kd” value under setting [3] came out at 6.67 nM and the “apparent Kd” value under setting [4] was 6.51 nM.

For the sequence “UGUAACGAAGGAUAUACAAGAAGACAAGUGCGGCAGUACGUACAUGAGGAUCACCCAUGUAGAAGGUCGAAGGC”, the “apparent Kd” value under setting [3] stood at 7.03 nM and the “apparent Kd” value under setting [4] amounted to 7.66 nM.

In the case of “CAGCCGGCCUAGAAGGUCGAAAUCCAAAUCGUCGAAGGAUAUAGGUCCAGAAAACAAUUACAUGAGGAUCACCCAUGUAUCCUG”, the “apparent Kd” value under setting [1] stood at 21.5 nM and the “apparent Kd” value under setting [2] came out at 14.2 nM.

With “UGAUUGAGCGGAGGAUAUCUUAAUGAGCACGUAAGAGAAGGCCGGUGGCUCCUAUAUGCAGCGCACAUGAGGAUCACCCAUGUC”, the “apparent Kd” value reads like this: under setting [3], 170 nM; under setting [4], 91.6 nM.

“CAAGGGAAAGUCAGGAUAUGCACAACCGACCGUUUGCAGAAGGGACAUGAGGAUCACCCAUGUGUGGAACUGUU”: the “apparent Kd” value is, setting by setting: under setting [3], 9.02 nM; under setting [4], 21.4 nM.

Consider “CGUAUGUGAGGAUAUCCGAAACUAUUUACCAAAUUAUAAGUGGAGAAGGCACAUGAGGAUCACCCAUGUGAUGG”, for which the “apparent Kd” value under setting [3] was determined as 11.5 nM and the “apparent Kd” value under setting [4] turned out to be 24.6 nM.

Consider “GUCGAUUUUAAAUUGACAUGAGGAUCACCCAUGUCUUUAAUCAGAAGGCGGACAACAUUAUGUGCCGAGGAUAUGAUUGGAUCC”, for which the “apparent Kd” value under setting [1] worked out at 14.2 nM and the “apparent Kd” value under setting [2] is 11.3 nM.

As for “GACAAUAAUUCAACAAUCAAAAUAGUGGGACGAGGACCGGUACGGCCGCCACUCGCUGAAGCACAUGAGGAUCACCCAUGUCUAA”, the “apparent Kd” value is 17.2 nM (designed as: OFF switch for tryptophan, no ligand) and 17.8 nM (ligand present: tryptophan, designed as: OFF switch for tryptophan).

On to “CCCGACGAGCCUGAGAUUAAGUAAGCGGAUACCAGAGAUAGGUAGCUCCCUUGGCAGCCGUGGACAUGAGGAUCACCCAUGUCAC”, for which the “apparent Kd” value runs as follows: (designed as: OFF switch for theophylline, no ligand) 11.1 nM; (ligand present: theophylline, designed as: OFF switch for theophylline) 11.2 nM.

With “CAUAAACCCUAGAAGGGCGCAUUAUGUAGAUUCGCAGGAUAUAGGAACGGGAUCGUGUAUACAACAUGAGGAUCACCCAUGUCA”, the “apparent Kd” value by setting is: under setting [1], 15.4 nM; under setting [2], 14.4 nM.

Turning to “GGCUGCGAUGGCGGAAAUUAUUUACAUAGGCGAGGACCGGUACGGCCGCCACUCGAACGUACAUGAGGAUCACCCAUGUGAUAAU”, the “apparent Kd” value was 71.8 nM under setting [5] and 26.5 nM under setting [6].

For “ACAAAAUAGCUAGGAUAUCGUACGAAUUGACAUUUUUAGCAAACAUGAGGAUCACCCAUGUCCUACGAGAAGGAGCUUAUGAAG”, the “apparent Kd” value is 14.3 nM under setting [3] and 7.55 nM under setting [4].

Regarding “CUUUAUACAUGAGGAUAUUGGAAAACCGGCGUACAAGAAGGCAUGACAUGAGGAUCACCCAUGUAAAGAUAAAGACAAAGCUAA”, the “apparent Kd” value under setting [1] came to 22.7 nM and the “apparent Kd” value under setting [2] worked out at 10.3 nM.

Take “AGAAAACAUGAGGAUCACCCAUGUAAGGAUAUACAAACUCCAGAAAUAAAAGGAUUAAGAAGAAGGUACAUAAA”: the “apparent Kd” value under setting [3] was 10.9 nM and the “apparent Kd” value under setting [4] turned out to be 9.2 nM.

In the case of “GUUUUUUAAGGAUAUUCUAUUUCUAACAUGAGGAUCACCCAUGUACCCUCGUGCUAGCGAGAAGAAGGUAACAAAC”, the “apparent Kd” value runs as follows: under setting [3], 546 nM; under setting [4], 427 nM.

Regarding “UUCACGUUAGGAUAUCGCGUCAGCACAGCCUGUAUGGCAAGCGAGAAGGAACAUGAGGAUCACCCAUGUCGGAC”, the “apparent Kd” value under setting [3] turned out to be 11.4 nM and the “apparent Kd” value under setting [4] came to 28.7 nM.

Take “GGUUUGAACAAGAAGGUGAGUCACGAGACCCUGGGAUCUCGGGACAUGAGGAUCACCCAUGUCGUCAAGGAUAUUGUGGUGUUU”: the “apparent Kd” value runs as follows: under setting [1], 769 nM; under setting [2], 191 nM.

As to “GUGAUCAUCCGAGGAUAUUUUUCAUAGGCAUAAGGGGACAUGAGGAUCACCCAUGUAAACACCAUAAAGAAGGCGGGGCAGACC”, the “apparent Kd” value was 20 nM under setting [3] and 15.3 nM under setting [4].

For “GUGCGAAUGCAAGGAUAUGUCACAUAAACUGGAACAGAAGGUGCUGCUGAACAUGAGGAUCACCCAUGUACUUGACCGGCAACU”, the “apparent Kd” value under setting [1] is 7.6 nM and the “apparent Kd” value under setting [2] is 6.81 nM.

Turning to “CGAUGGGUAACAGGAUAUGAAUGGAAACCUCCAGUGUUGAGCACUUACAUGAGGAUCACCCAUGUUCAGAAGGGUUUGUGAUUG”, the “apparent Kd” value runs as follows: under setting [1], 38.9 nM; under setting [2], 59.9 nM.

For the sequence “UGGCGCUGUGCAGGAUAUAUCAAUUAGAACAGGGCGCAGGGUAGAAACAUGAGGAUCACCCAUGUAUAGAAGGGCACAGUAGGU”, the “apparent Kd” value runs as follows: under setting [3], 53.1 nM; under setting [4], 49.7 nM.

Take “GUUCCCAUAUCAGGAUAUAUUUCACAUGAGGAUCACCCAUGUUACCCGUGAAGUCGACUCUAUGUAUAGAAGGGAUGAUGGGCC”: the “apparent Kd” value by setting is: under setting [3], 55.4 nM; under setting [4], 43.7 nM.

Regarding “AUUAACUCAGCAGGAUAUCUCAGCGGACGUUGCAGAGAAGGGCUAUGCCUAUGUAGGCAACUCACAUGAGGAUCACCCAUGUAA”, the “apparent Kd” value reads like this: under setting [1], 38.8 nM; under setting [2], 19.1 nM.

Turning to “ACCAGGUCAGGAUAUAGUUGGCAUUUGGCUGUGCCUCACUACUAGAAGGGACAUGAGGAUCACCCAUGUUGGGC”, the “apparent Kd” value under setting [3] worked out at 28.6 nM and the “apparent Kd” value under setting [4] was 50.5 nM.

Consider “ACUCGACAUGAGGAUCACCCAUGUCAGGAUAUCUGAGUGUGGCCUCCUACUAAACUAUAGAGAAGGGACAAUGG”, for which the “apparent Kd” value runs as follows: under setting [3], 10.3 nM; under setting [4], 11 nM.
